Experimental data from different studies.
Lines come from different studies, so protocols differ.
Target: Cholinesterase (BCHE, Homo sapiens, UniProt P06276)
Effect on: enzyme activity
Action: inhibitor

O=[N+]([O-])c1c[nH]c(-c2n[nH]c(=S)n2/N=C/c2ccc(F)cc2)c1  IC50 (Ellman): 9.1 µM
COc1ccc(S(=O)(=O)Oc2ccccc2C=NNC(=O)c2ccc(F)cc2)cc1  IC50 (Ellman): 0.114 µM
C#CCN(C)CCCOc1cccc(CN(C)c2c3c(nc4ccccc24)CCCC3)c1  IC50 (Ellman): 0.41 µM
O=[N+]([O-])c1c[nH]c(-c2n[nH]c(=S)n2/N=C/c2cc(Cl)cc(Cl)c2)c1  IC50 (Ellman): 14.3 µM
COc1ccc(S(=O)(=O)Oc2cc(OC)ccc2C=NNC(=O)c2ccc(F)cc2)cc1  IC50 (Ellman): 0.113 µM
CN(C)c1ccc(/C=N/n2c(-c3cc([N+](=O)[O-])c[nH]3)n[nH]c2=S)c(O)c1  IC50 (Ellman): 22.2 µM
COc1ccc(S(=O)(=O)Oc2ccc(C=NNC(=O)c3ccc(F)cc3)cc2)cc1  IC50 (Ellman): 0.0836 µM
C#CCN(C)CCCCOc1cccc(CN(C)c2c3c(nc4ccccc24)CCCC3)c1  IC50 (Ellman): 0.37 µM
Cn1cc(-c2cc(C(=O)NN=Cc3ccccc3Cl)no2)c2ccccc21  IC50: > 100 µM
C#CCN(C)CCCCCOCc1ccc(CN(C)c2c3c(nc4ccccc24)CCCC3)cc1  IC50 (Ellman): 0.61 µM
COc1ccc(OC)c(C=NNC(=O)c2cc(-c3cn(C)c4ccccc34)on2)c1  IC50: > 100 µM
O=[N+]([O-])c1c[nH]c(-c2n[nH]c(=S)n2/N=C/c2ccc(Oc3ccccc3)cc2)c1  IC50 (Ellman): 21.1 µM
C#CCN(C)CCCCCCOc1cccc(CN(C)c2c3c(nc4ccccc24)CCCC3)c1  IC50 (Ellman): 0.32 µM
Cn1cc(-c2cc(C(=O)NN=Cc3ccccc3)no2)c2ccccc21  IC50: > 100 µM
C#CCN(C)CCCCOCc1ccc(CN(C)c2c3c(nc4ccc(C)cc24)CCCC3)cc1  IC50 (Ellman): 1.78 µM
Cn1cc(-c2cc(C(=O)NN=Cc3ccncc3)no2)c2ccccc21  IC50: > 100 µM
O=[N+]([O-])c1c[nH]c(-c2n[nH]c(=S)n2/N=C/c2cc(O)cc(F)c2)c1  IC50 (Ellman): 9.6 µM
C#CCN(C)CCCCCOCc1ccc(CN(C)c2c3c(nc4ccc(C)cc24)CCCC3)cc1  IC50 (Ellman): 1.12 µM
O=[N+]([O-])c1c[nH]c(-c2n[nH]c(=S)n2/N=C/c2ccc(Cl)cc2[N+](=O)[O-])c1  IC50 (Ellman): 16.4 µM
Cc1ccc(CN2CCN(Cc3nnc(-c4ccccc4)o3)CC2)cc1  IC50 (Ellman): > 10 µM
Cn1cc(-c2cc(C(=O)NN=Cc3ccccc3F)no2)c2ccccc21  IC50: > 100 µM
C#CCN(C)CCCCCCOCc1ccc(CN(C)c2c3c(nc4ccccc24)CCCC3)cc1  IC50 (Ellman): 0.43 µM
